Most compounds without a hit are left out; they make up all but 2.2% or so of the library.
DENV2 CPE: inhibitors of DENV2 cytopathic effect, primary screen, cell-based, plate reader, single concentration; actives 1.7% (n = 350,000); DENV2-infected cells, cytopathic effect rescue; CPE inhibition, % at 9.99 µM; in the data active = CPE inhibition above about 20%, passing the limit was not always enough; inconclusive = no clear call, values can overlap the other calls; tested in BHK-21 cells
Statin myotox sup: suppressors of statin myotoxicity in C2C12 myotubes, primary screen, cell-based, single point, plate reader; C2C12 myotubes + simvastatin, ATP luminescence, 48 h; scaled: DMSO 0, geranylgeraniol control 100; rescue of ATP level, % at 7.49 µM; actives 0.78% (n = 330,000); AID 602340, 2012;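 active = mean ATP rescue above about 67%, or every replicate alone reaching that limit, limit read from the data, passing the limit was not always enough; inconclusive = no clear call, values can overlap the other calls; inactive = mean under the limit and some replicate under it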;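 note: myotubes were challenged with 10 µM simvastatin during compound exposure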
E-selectin induc: E-selectin induction in HUVECs, primary screen, imaging, HUVEC, immunofluorescence imaging, single point. P16581. normalized: neutral wells 0, TNF-alpha wells 100. activation, % at 7.58 µM. actives 0.37% (n = 260,000);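 active = mean E-selectin-positive cell signal at least 10% of the positive control, reached in at least 60% of replicates, without over 20% cell loss; inconclusive = no rule given, readout overlaps actives, possibly toxicity-flagged; inactive = the rest, including those meeting only one limit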
Target sequence (P16581 whole entry, looked up): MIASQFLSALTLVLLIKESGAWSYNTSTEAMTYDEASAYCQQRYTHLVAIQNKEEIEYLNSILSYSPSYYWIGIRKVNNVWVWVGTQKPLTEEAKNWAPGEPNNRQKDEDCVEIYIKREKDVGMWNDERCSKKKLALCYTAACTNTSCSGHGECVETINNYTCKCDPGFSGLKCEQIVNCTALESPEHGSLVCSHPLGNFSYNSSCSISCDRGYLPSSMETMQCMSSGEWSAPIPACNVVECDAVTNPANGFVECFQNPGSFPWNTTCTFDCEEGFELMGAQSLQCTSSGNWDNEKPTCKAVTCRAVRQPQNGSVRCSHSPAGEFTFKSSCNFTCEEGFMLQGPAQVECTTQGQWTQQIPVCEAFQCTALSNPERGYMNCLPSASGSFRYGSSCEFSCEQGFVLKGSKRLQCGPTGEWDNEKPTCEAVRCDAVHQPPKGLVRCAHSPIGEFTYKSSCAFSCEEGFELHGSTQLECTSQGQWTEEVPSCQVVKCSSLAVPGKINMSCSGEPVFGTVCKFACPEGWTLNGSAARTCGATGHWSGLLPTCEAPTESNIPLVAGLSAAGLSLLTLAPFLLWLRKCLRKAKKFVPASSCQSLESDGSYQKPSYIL
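Assay system: HUVEC, human umbilical vein endothelial cells / Amount: 3,000 HUVEC/well / Controls: TNF-alpha positive control, DMSO neutral control / Compound dosing: single concentration / Medium: EGM-2 over gelatin coat / Evaluation: percent E-selectin-positive cells / Signal: immunofluorescence imaging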
A number is an active result; - = inactive; ? = inconclusive; . = not tested or not shown.

SMILES	DENV2 CPE	Statin myotox sup	E-selectin induc
CCOc1ccc2ncc(S(=O)(=O)c3ccccc3)c(N3CCN(c4ccccc4)CC3)c2c1	-	-	.
COCCN=C1N[C@@H](c2ccc(Br)cc2)C(C(=O)OC)=C(C)N1Cc1ccccc1	.	-	-
COc1ccccc1C#Cc1ccc2c(c1)[C@@H]1[C@@H](CCN1C(=O)Cc1ccccc1)[C@H](CO)N2	42.2	.	-
C[C@H](CO)N1C[C@H](C)[C@H](CN(C)S(=O)(=O)c2ccc(C#N)cc2)Oc2ncc(C#Cc3cccc(F)c3)cc2C1=O	-	-	-
CO[C@@H]1CN(C)C(=O)c2cccc(C#N)c2OCC[C@@H]2CC[C@@H](OC)[C@@H](CN(C)C(=O)[C@H]1C)O2	-	-	-
CCCC(=O)Nc1ccc2c(c1)OC[C@@H](C)N(CCC(F)(F)F)C[C@H](C)[C@H](OC)CN(C)C2=O	-	-	-
Cc1noc(C)c1NC(=O)Nc1ccc2c(c1)C(=O)N([C@@H](C)CO)C[C@H](C)[C@H](CN(C)Cc1ccncc1)OCCCC[C@H](C)O2	?	.	-
CCCCCCSc1ccc(-c2nc3ccc(Cl)cn3c2NCCCC)cc1OC	-	-	-
C[C@@H]1CCCCO[C@H](CN(C)S(=O)(=O)c2ccccc2)[C@H](C)CN([C@@H](C)CO)C(=O)c2cc(NS(=O)(=O)c3ccc(F)cc3)ccc2O1	-	.	-
C[C@H](CO)N1C[C@H](C)[C@@H](CN(C)C(=O)C2CCC2)Oc2ncc(C#CCc3ccccc3)cc2C1=O	60.2	-	-
Cc1ccc(-c2nnc(SCCC(=O)N3CCOCC3)o2)cc1	-	.	-
Cc1sc2ncnc(N3CCC(C(=O)Nc4ccc(Cl)cc4Cl)CC3)c2c1C	30	.	-
Cc1ccc(S(=O)(=O)Nc2ccc3c(c2)CC(=O)N([C@@H](C)CO)C[C@H](C)[C@@H](CN(C)Cc2ccc(C(F)(F)F)cc2)O3)cc1	.	-	-
CCOc1ccc(NC(=O)Cc2ccc(S(=O)(=O)N3CCOCC3)s2)cc1OCC	65	-	-
COc1ccccc1NC(=O)NC1(C(=O)N2CCCCCC2)CCCCC1	.	105.9	.
CC1(C)C2(C#N)C(N)=NC3(OCCO3)C12C#N (centres undefined)	.	-	.
O=C(Nc1cccc(F)c1)NC1(C(=O)N2CCC(O)CC2)CCCCC1	-	-	-
COCCNC(=O)C[C@@H]1CC[C@@H]2[C@H](COc3ccc(NC(=O)c4cnccn4)cc3C(=O)N2C)O1	-	-	-
C[C@@H]1CN([C@@H](C)CO)S(=O)(=O)c2ccc(C#CCN(C)C)cc2O[C@@H]1CN(C)Cc1ccccc1F	44.7	-	-
COc1ccc(NC(=O)Nc2ccc3c(c2)[C@H]2C[C@H](CC(=O)N4CCCCC4)O[C@H](CO)[C@H]2O3)cc1	-	-	-
O=C(NC1CCC1)[C@@H]1[C@@H](CO)[C@@H]2Cn3c(ccc(-c4ccccc4F)c3=O)[C@H]1N2C(=O)CC1CC1	-	-	-
O=C(Nc1ccc(F)cc1)Nc1ccc2c(c1)[C@H]1C[C@@H](CC(=O)N3CCCCC3)O[C@@H](CO)[C@H]1O2	-	-	-
CC1CN(S(=O)(=O)c2ccc(F)cc2)C(C)N1C(=O)N1CCOCC1 (centres undefined)	-	-	26.3
CCOC(=O)C1(Cc2ccccc2C)CCCN(C(=O)c2ccccn2)C1 (centres undefined)	-	-	-
CCC[N+](CC#Cc1ccccc1)(CCC)CC(=O)c1ccc(Cl)cc1	46	.	.
SMILES	DENV2 CPE	Statin myotox sup	E-selectin induc
COc1cc(/C=N/NC(=O)c2cc(-c3ccccc3Cl)nc3ccccc23)cc(OC)c1O	-	.	.
CO[C@H](C(=O)N(C)C[C@H]1OCc2ccccc2-c2c(n(C)c3ccccc23)C(=O)N([C@@H](C)CO)C[C@@H]1C)c1ccccc1	26	.	-
COc1cccc(NC(=O)Nc2ccc3c(c2)C(=O)N(C)C[C@H](OC)[C@@H](C)CN(CC2CC2)[C@H](C)CO3)c1	-	-	-
C[C@H](CO)N1C[C@H](C)[C@H](CN(C)Cc2ccc(C(F)(F)F)cc2)Oc2ccc(N(C)C)cc2C1=O	40	-	-
C[C@H](CO)N1C[C@H](C)[C@H](CN(C)CC2CCCCC2)Oc2c(NC(=O)C3CC3)cccc2C1=O	36	-	-
O=C(O)C1=C[C@@H](C2CCCC2)C[C@@H](OCCCCO)O1	-	.	.
COc1ccc(CN(C)C[C@H]2OCCCC[C@@H](C)Oc3ccc(NS(=O)(=O)c4ccc(F)cc4)cc3C(=O)N([C@H](C)CO)C[C@@H]2C)cc1	-	.	.
